Screens as filed in PubChem BioAssay.
This excerpt belongs to a sample that is enriched for hits.
INS-1E ATP HTS – preserves ATP levels in cytokine-treated INS-1E cells | AID 488910 | 20,000 tested, 0.1% active | protection from cytokine-induced ATP loss, % at 10 µM | INS-1E cytokine-induced death, ATP luminescence, 48 h; normalised: neutral wells 0, positive control 100;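 active means mean replicate protection from cytokine-induced ATP loss at least 50% and at least 75% of replicates each reaching 50%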
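Assay system: INS-1E rat insulinoma cells. Amount: 8000 cells per well. Medium: phenol-red-free RPMI with 5% fetal bovine serum. Reagent: IL-1β, TNF-α and IFN-γ cytokine mix. Doses: one compound concentration, pin transfer. Schedule: 48 h co-treatment, 10 min post-lysis read. Detection: CellTiter-Glo luminescence measuring cellular ATP.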
A1 apoptosis 2 – blocks A1, raising caspase activity; 24,000 tested, under 10 active; caspase activation, % (no concentration beside the values); MEF A1-2A-BIM cells, caspase-Glo luminescence, 3 h; percent of clofoctol response, DMSO zero; in the data active means caspase activation above about 5.9%
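Test system – A1-2A-BIM-expressing MEF cells · Input – 2500 cells/well · Medium – RPMI-1640 growth medium with 10% FBS · Compound dosing – 50 nL pinned compound · Timing – 3 h compound exposure at 37 °C · Technique – Caspase-Glo luminescence (DEVD substrate) · Evaluation – Caspase-3/7 activity from luminescence increase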
T cruzi intra – intracellular Trypanosoma cruzi inhibition. 22,000 tested, 4.9% active. intracellular Trypanosoma cruzi in host cells, plate reader. activity score (inhibition), % at 5.01 µM; in the data active means activity score above about 55%;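 further: parasites and compound incubated about four days before reading; 0% = median of neutral control wells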
* = called active by the depositor; ? = inconclusive; / = no result given.

SMILES | INS-1E ATP HTS | A1 apoptosis 2 | T cruzi intra
C[C@@H]1CCCCO[C@H](CN(C)C(=O)Nc2ccc(C(F)(F)F)cc2)[C@@H](C)CN([C@H](C)CO)C(=O)c2cc(NC(=O)Cc3ccccc3)ccc2O1 | -20 | -2 | 71*
C[C@H](CO)N1C[C@H](C)[C@H](CN(C)C(=O)Nc2ccc(C(F)(F)F)cc2)Oc2c(NC(=O)c3nc4ccccc4s3)cccc2C1=O | -41 | / | 63*
C[C@H](CO)N1C[C@H](C)[C@H](CN(C)Cc2ccc(Oc3ccccc3)cc2)Oc2ccc(NC(=O)CCC(F)(F)F)cc2CC1=O | -16 | / | 22
C[C@@H]1CN([C@@H](C)CO)C(=O)c2cc(NC(=O)Nc3ccc(C(F)(F)F)cc3)ccc2O[C@@H](C)CCCCO[C@@H]1CN(C)CC1CCCCC1 | / | -1 | /
Cc1noc(C)c1S(=O)(=O)Nc1ccc2c(c1)CC(=O)N([C@H](C)CO)C[C@@H](C)[C@@H](CN(C)Cc1ccc(-c3ccccc3)cc1)O2 | -21 | -2 | 60*
COc1cccc(S(=O)(=O)N(C)C[C@@H]2Oc3ncc(-c4cc5ccccc5o4)cc3C(=O)N([C@H](C)CO)C[C@@H]2C)c1 | / | / | 53
C=CCC/C=N/NC(=O)CCCCCCC(=O)NO | / | -1 | /
O=C(CCCCCCC(=O)Nc1ccccc1O)N/N=C/c1ccc(OCc2ccccc2)cc1O | 10 | -2 | 78*
O=C(NO)c1ccc(C(=O)N/N=C/c2ccc(O)c(O)c2O)cc1 | / | 0 | /
Cc1nc(S(=O)(=O)N[C@H]2CCN(Cc3cccc(OCCO)c3)C2)cn1C | / | 1 | /
C[C@@H]1CN([C@H](C)CO)C(=O)c2cccc(NC(=O)CCCCCC(=O)Nc3ccccc3N)c2O[C@H]1CN(C)CC1CC1 | 11 | / | 59*
O=C(N/N=C/c1ccc(O)c(O)c1)c1ccccn1 | / | -7 | /
C[C@@H]1CN([C@H](C)CO)C(=O)c2cccc(NC(=O)c3ccc(-c4nccs4)cc3)c2O[C@H]1CN(C)Cc1ccc(C(=O)Nc2ccccc2N)cc1 | 3 | 0 | 44
C[C@@H]1CN([C@H](C)CO)C(=O)Cc2cc(NC(=O)Cc3cn(C)c4ccccc34)ccc2O[C@@H]1CN(C)Cc1ccc(C(=O)O)cc1 | 2 | 0 | -5
C[C@H]1CN([C@@H](C)CO)C(=O)c2cccc(NC(=O)C3CC3)c2O[C@H]1CN(C)Cc1ccc(Oc2ccccc2)cc1 | -6 | / | -3
COC(=O)c1cn(CC(=O)Nc2ccon2)nn1 | / | -1 | /
COc1ccc(O)c(/C=N/NC(=O)CCCCCCC(=O)Nc2ccccc2O)c1 | -9 | -1 | 8
C[C@H](CO)N1C[C@H](C)[C@H](CN(C)S(=O)(=O)c2ccc(Cl)cc2)Oc2c(NC(=O)c3nc4ccccc4s3)cccc2C1=O | -58 | 0 | 71*
C[C@H](CO)N1C[C@H](C)[C@H](CN(C)Cc2ccc(C(F)(F)F)cc2)Oc2c(NC(=O)Nc3ccc4c(c3)OCO4)cccc2C1=O | -19 | / | 20
C[C@@H]1CN([C@@H](C)CO)C(=O)Cc2cc(NC(=O)Nc3ccccc3)ccc2O[C@@H]1CN(C)Cc1ccc(C(=O)Nc2ccccc2N)cc1 | -14 | / | ?
C[C@@H]1CN([C@H](C)CO)C(=O)c2cccc(NC(=O)Nc3ccc(F)cc3)c2O[C@H]1CN(C)Cc1ccc(C(=O)Nc2ccccc2N)cc1 | 7 | 1 | 78*
C[C@H](CO)N1C[C@H](C)[C@@H](CN(C)Cc2ccc3c(c2)OCO3)Oc2ccc(N(C)C)cc2CC1=O | / | 0 | /
O=C(N/N=C\c1ccc2ccccc2n1)c1ccccn1 | -7 | -7 | -6
C[C@H]1CN([C@@H](C)CO)C(=O)Cc2cc(NC(=O)Cc3cn(C)c4ccccc34)ccc2O[C@H]1CN(C)Cc1ccc(Oc2ccccc2)cc1 | -43 | -1 | 59*
C[C@@H]1CN([C@@H](C)CO)C(=O)c2cccc(NC(=O)Nc3ccc(C(F)(F)F)cc3)c2O[C@@H]1CN(C)Cc1ccc(C(F)(F)F)cc1 | -88 | / | 81*
C[C@@H]1CN([C@@H](C)CO)C(=O)c2cc(NC(=O)Nc3ccc(C(F)(F)F)cc3)ccc2O[C@H]1CN(C)Cc1ccc(C(=O)Nc2ccccc2N)cc1 | 2 | / | 39
CN(C)CCCOc1ccc(/C=N/NC(=O)CCCCCCC(=O)NO)cc1 | / | -1 | /
C[C@H](CO)N1C[C@H](C)[C@H](CN(C)Cc2ccc(F)cc2)Oc2ncc(C#Cc3ccccc3)cc2C1=O | / | 1 | /
